Experimental data from ChEMBL document CHEMBL1212780, “Anti-Clostridium difficile potential of tetramic acid derivatives from Pseudomonas aeruginosa quorum-sensing autoinducers” (Antimicrob Agents Chemother, 2010).
Active and inactive are the calls of the source. The rule behind the calls is not given here.

Key:
Clostridioides difficile [1] = assay: Antibacterial activity against Clostridium difficile assessed as inhibition of bacterial viability at 3 to 50 uM after 24 hrs; assay type: functional, organism-based
In short: (§1)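 Cultured anaerobically for 24 h at 37°C in supplemented BHI broth with a range of compound concentrations. Survivors counted by plating 10-fold serial dilutions. Detection limit 2 log CFU/ml. Compared against bacteria grown without compound.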

Clostridioides difficile [2] = assay: Antibacterial activity against Clostridium difficile 1 assessed as inhibition of bacterial viability at 50 uM after 24 hrs; assay type: functional, organism-based
In short: (§2)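 C. difficile clinical isolates from pseudomembranous colitis patients, grown anaerobically at 37°C in BHI broth with 1% yeast extract and 0.1% L-cysteine. Cultured 24 h with compound, then viable counts taken by plating serial 10-fold dilutions on Mueller-Hinton agar with 5% sheep blood. n = 3. Detection limit 2 log CFU/ml.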

Clostridioides difficile [3] = assay: Antibacterial activity against Clostridium difficile 2 assessed as inhibition of bacterial viability at 50 uM after 24 hrs; assay type: functional, organism-based; in short: as §2
Clostridioides difficile [4] = assay: Antibacterial activity against Clostridium difficile 3 assessed as inhibition of bacterial viability at 50 uM after 24 hrs; assay type: functional, organism-based; in short: as §2
Clostridioides difficile [5] = assay: Antibacterial activity against Clostridium difficile 4 assessed as inhibition of bacterial viability at 50 uM after 24 hrs; assay type: functional, organism-based; in short: as §2
Clostridioides difficile [6] = assay: Antibacterial activity against Clostridium difficile assessed as induction of changes in cell surface structures by electron microscopy; assay type: functional, organism-based
In short: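 Postfixed 1 h in 1% OsO4, ethanol-dehydrated and Epon-embedded. Surface structure of treated cells compared with control cells.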

Clostridioides difficile [7] = assay: Induction of lipid membranes composition changes in Clostridium difficile by NMR spectroscopy; assay type: functional, organism-based
Clostridioides difficile [8] = assay: Antibacterial activity against Clostridium difficile assessed as inhibition of bacterial viability at 10 uM after 24 hrs relative to untreated control; assay type: functional; in short: as §1
Clostridioides difficile [9] = assay: Antibacterial activity against Clostridium difficile assessed induction of bacteriolysis at 30 uM after 26 hrs; assay type: functional, organism-based
In short: (§3)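 Anaerobic cultures in supplemented BHI were incubated with compound (30 or 50 μM depending on compound) for 26 h at 37°C. OD600 was read at each time point to follow growth and lysis, compared with an untreated control.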

Clostridioides difficile [10] = assay: Antibacterial activity against Clostridium difficile assessed induction of bacteriolysis at 50 uM after 26 hrs; assay type: functional, organism-based; in short: as §3
Clostridioides difficile [11] = assay: Drug uptake in Clostridium difficile assessed as dansylated compound accumulation at cell surface by electron microscopy; assay type: ADME, organism-based
In short: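 Bacteria treated with dansyl-labelled compound, fixed in 0.5% glutaraldehyde/2% paraformaldehyde at 4°C for 1 h without osmium, and embedded in Unicryl. Ultrathin sections blocked in 1.5% BSA, then rabbit anti-dansyl (1:100, 2 h, room temperature) and 10-nm gold anti-rabbit IgG (1:20, 30 min). Nonimmune serum used as negative control.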

Clostridioides difficile [12] = assay: Antibacterial activity against Clostridium difficile 1 assessed as inhibition of bacterial viability after 24 hrs; assay type: functional, organism-based
In short: (§4)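 Four clinical isolates from pseudomembranous colitis patients, grown anaerobically at 37°C in BHI broth with 1% yeast extract and 0.1% L-cysteine. Broth cultures exposed 24 h to a range of compound concentrations (autoinducers at 50 μM). Viable counts made by plating 10-fold serial dilutions on sheep-blood Mueller-Hinton agar; n = 3.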

Clostridioides difficile [13] = assay: Antibacterial activity against Clostridium difficile 2 assessed as inhibition of bacterial viability after 24 hrs; assay type: functional, organism-based; in short: as §4
Clostridioides difficile [14] = assay: Antibacterial activity against Clostridium difficile 3 assessed as inhibition of bacterial viability after 24 hrs; assay type: functional, organism-based; in short: as §4
Clostridioides difficile [15] = assay: Antibacterial activity against Clostridium difficile 4 assessed as inhibition of bacterial viability after 24 hrs; assay type: functional, organism-based; in short: as §4
Clostridioides difficile [16] = assay: Antibacterial activity against Clostridium difficile assessed as induction of morphological changes at 50 uM after 30 mins by Gram staining; assay type: functional, organism-based
In short: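 Bacteria grown 24 h at 37°C, pelleted at 5,000 rpm for 5 min, then exposed to compound at 50 μM for the stated time. Gram-stained and examined by light microscopy, compared with untreated cells.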

## CCC/C(O)=C1/C(=O)N[C@@H](CCO)C1=O
Clostridioides difficile [1]
  inhibition: Active

## CCCCCCCCCC(=O)CC(=O)N[C@H]1CCOC1=O
Clostridioides difficile [2]
  inhibition: inactive
Clostridioides difficile [3]
  inhibition: inactive
Clostridioides difficile [4]
  inhibition: inactive
Clostridioides difficile [5]
  inhibition: inactive
Clostridioides difficile [6]
  Activity: inactive
Clostridioides difficile [7]
  Activity: inactive

## CCCCCCCCC/C(O)=C1\C(=O)CNC1=O
Clostridioides difficile [1]
  inhibition: Active
Clostridioides difficile [8]
  fold change (FC): 100000
Clostridioides difficile [9]
  Activity: Active

## CCCCCCCCC/C(O)=C1/C(=O)N[C@@H](C)C1=O
Clostridioides difficile [10]
  Activity: Active
Clostridioides difficile [11]
  Drug uptake: Active
Clostridioides difficile [1]
  inhibition: Active

## CCCCCCCCC/C(O)=C1/C(=O)N[C@H](CCO)C1=O
Clostridioides difficile [10]
  Activity: Active
Clostridioides difficile [11]
  Drug uptake: Active
Clostridioides difficile [1]
  inhibition: Active

## CCCCCCCCC/C(O)=C1/C(=O)N[C@@H](CCO)C1=O
Clostridioides difficile [10]
  Activity: Active
Clostridioides difficile [12]
  inhibition: Dose-dependent effect
Clostridioides difficile [13]
  inhibition: Dose-dependent effect
Clostridioides difficile [14]
  inhibition: Dose-dependent effect
Clostridioides difficile [15]
  inhibition: Dose-dependent effect
Clostridioides difficile [16]
  Activity: Active
Clostridioides difficile [6]
  Activity: Active
Clostridioides difficile [11]
  Drug uptake: Active
Clostridioides difficile [7]
  Activity: Active

## CCCCCCCCC/C(OC)=C1/C(=O)N[C@@H](CCO)C1=O
Clostridioides difficile [1]
  inhibition: Active

## CCCCCCCCC/C(O)=C1\C(=O)CN(C)C1=O
Clostridioides difficile [1]
  inhibition: Active
Clostridioides difficile [9]
  Activity: Active

## CCCC(=O)N[C@H]1CCOC1=O
Clostridioides difficile [2]
  inhibition: inactive
Clostridioides difficile [3]
  inhibition: inactive
Clostridioides difficile [4]
  inhibition: inactive
Clostridioides difficile [5]
  inhibition: inactive
